According to ChEMBL document CHEMBL2346617, “Euryspongins A-C, three new unique sesquiterpenes from a marine sponge Euryspongia sp” (Bioorg Med Chem Lett, 2013):
Active and inactive are the calls of the source. No cut-off for these calls is given here.

Key:
[1] = biological target: T1, Tyrosine-protein phosphatase non-receptor type 1 (Homo sapiens) (UniProt P18031); assay: Inhibition of PTP1B (unknown origin) at 35 to 40 uM
T1 sequence (whole entry): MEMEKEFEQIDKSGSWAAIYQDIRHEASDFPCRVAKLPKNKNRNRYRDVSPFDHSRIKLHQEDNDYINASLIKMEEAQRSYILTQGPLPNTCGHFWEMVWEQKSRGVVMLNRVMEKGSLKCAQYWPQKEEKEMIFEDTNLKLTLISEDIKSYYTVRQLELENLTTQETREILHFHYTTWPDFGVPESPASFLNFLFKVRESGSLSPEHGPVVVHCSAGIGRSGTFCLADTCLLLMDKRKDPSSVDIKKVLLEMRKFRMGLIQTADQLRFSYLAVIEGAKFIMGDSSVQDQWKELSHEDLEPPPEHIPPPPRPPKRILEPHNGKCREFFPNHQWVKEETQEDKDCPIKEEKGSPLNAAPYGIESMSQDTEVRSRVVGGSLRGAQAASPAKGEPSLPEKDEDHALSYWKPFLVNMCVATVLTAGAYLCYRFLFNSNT

[2] = system: HCT-15; assay: Antiproliferative activity against human HCT15 cells at 45 uM; format: functional, cell-based
Summary of the method: (§1)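 Proliferation of human cancer cell lines HCT-15 (colon) and Jurkat (T-cell lymphoma) was tested at a single concentration of 45 μM per compound.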

[3] = system: Jurkat; assay: Antiproliferative activity against human Jurkat cells at 45 uM; format: functional, cell-based; summary of the method: as §1
[4] = biological target: T2, Tyrosine-protein phosphatase non-receptor type 1 (Homo sapiens, UniProt P18031); assay: Inhibition of PTP1B (unknown origin)
T2 sequence (P18031 whole entry): T1 sequence (whole entry)

For CC1=C[C@@H]2CC(C)(C)[C@H]1C[C@H](O)C1=CC(=O)O[C@@H]12 (relative stereo), the inhibition [1] was “inactive”, the inhibition [2] was “inactive” and the inhibition [3] was “inactive”.

With CC1=C[C@@H]2CC(C)(C)[C@H]1C[C@H](O)c1ccoc12 (relative stereo) the inhibition [1] was “inactive”, the inhibition [2] was “inactive” and the inhibition [3] was “inactive”.

With CO[C@]12OC(=O)C=C1[C@@H](O)C[C@H]1C(C)=C[C@@H]2CC1(C)C (relative stereo) the inhibition [1] was “inactive”, the inhibition [2] was “inactive” and the inhibition [3] was “inactive”.

For CC1=C[C@@H]2CC(C)(C)[C@H]1/C=C\c1ccoc12 (relative stereo) [REL-DEHYDROEURYSPONGIN A], the IC50 [4] was 3.6 µM, the inhibition [2] was “inactive” and the inhibition [3] was “inactive”.
